# Sampled rows, rich in hits. Any-hit rate of the full collection: about 1.3%.
# C-LANA FP = inhibitors of KSHV C-LANA binding to DNA, primary screen, biochemical, fluorescence polarization, FAM-LBS DNA, MBP-C-LANA, single point; hit rate 0.078% among 340,000; inhibition, % at 9 µM; AID 504423, 2011; Kaposi's sarcoma herpesvirus LANA C-terminal domain (residues 932-1162) DNA binding;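 active = highest replicate inhibition at or above 60% at 9 µM, even if other replicates fall short; inactive = all replicates below 60% inhibition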
# Keap1-Nrf2 PPI = Keap1-Nrf2 protein-protein interaction inhibitors, primary screen, biochemical, fluorescence polarization, single point. AID 504523, 2011. Keap1 Kelch-Nrf2 peptide fluorescence polarization, 1536-well. inhibition, % at 9.4 µM. hit rate 0.15% among 340,000. Kelch-like ECH-associated protein 1 (Homo sapiens), Q14145; in the data active = inhibition above about 12%; inconclusive = no clear call, values can overlap the other calls; inactive = below about 7.3%;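 also: human Keap1 Kelch domain with fluorescein labeled Nrf2 9mer peptide probe; higher means more block of Keap1 binding to Nrf2 peptide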
# T cell HTS = modulators of CD8 T cell-vesicle binding, primary screen, mouse 2C CD8+ T cells, flow cytometry; AID 2052, 2009; 2C CD8+ T cell-vesicle binding; stronger effect = lower value; hit rate 0.068% among 330,000; response (vesicle binding), % at 7 µM;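 active = response, share of CD8 T cells binding vesicles, and their 90th percentile fluorescence all below set limits, cut at about 80% in these data, passing the limit was not always enough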;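 also: values below 100% mean blocked vesicle binding to the CD8+ T cells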
#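 Benchmarks: naked versus QL9-loaded vesicles / Assay system: purified 2C TCR transgenic mouse naive CD8+ T cells / Technique: high-throughput flow cytometry with anti-B7-1 and anti-CD8 staining / Timing: Cell–vesicle co-incubation 1.5 h at 37 °C, staining 20 min on ice / Read-out: percent CD8+ FL2 mean versus row control / Probe or stimulus: QL9-loaded Drosophila micro-vesicles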
# EBV gp42 inh = Epstein-Barr virus gp42 inhibitors, primary screen, biochemical, uHTS, fluorescence polarization. Fluorescence polarization binding assay, mP read-out. hit rate 0.42% among 220,000. Glycoprotein 42 (Epstein-Barr virus (strain AG876)), Q1HVG2. AID 1085, 2008. inhibition, % (tested at 21.74 µM); in the data active = inhibition above about 50%
# GRK2 inh = compounds blocking aptamer binding on GRK2 – biochemical, human GRK2, bead flow cytometry, HTS, primary screen; inhibition of aptamer binding, % at 10 µM; AID 488847, 2010; hit rate 0.59% among 330,000; FAM-aptamer displacement from GRK2;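 active = inhibition of aptamer binding above 40%, roughly 3 SD of noise, on plates passing a quality check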;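 also: median bead fluorescence of bound FAM aptamer so fluorescent compounds give negative values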
# MEX-5 binding = MEX-5 zinc finger RNA-binding disruptors – biochemical, C. elegans, fluorescence polarization, MLPCN library, primary screen. Zinc finger protein mex-5 (Caenorhabditis elegans), Q9XUB2. MEX-5/FITC-TCR2 RNA binding; stronger effect = lower value. activity score (negative = inhibition of binding), % at 10 µM. hit rate 0.38% among 300,000;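 active = inhibition past about -25% in most replicates, and total fluorescence under double the plate's negative control median, limit read from the data; inconclusive = replicates evenly split on the limit, or fluorescence at least double controls; inactive = too little inhibition in most replicates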
# Target sequence (Q9XUB2 whole entry, looked up): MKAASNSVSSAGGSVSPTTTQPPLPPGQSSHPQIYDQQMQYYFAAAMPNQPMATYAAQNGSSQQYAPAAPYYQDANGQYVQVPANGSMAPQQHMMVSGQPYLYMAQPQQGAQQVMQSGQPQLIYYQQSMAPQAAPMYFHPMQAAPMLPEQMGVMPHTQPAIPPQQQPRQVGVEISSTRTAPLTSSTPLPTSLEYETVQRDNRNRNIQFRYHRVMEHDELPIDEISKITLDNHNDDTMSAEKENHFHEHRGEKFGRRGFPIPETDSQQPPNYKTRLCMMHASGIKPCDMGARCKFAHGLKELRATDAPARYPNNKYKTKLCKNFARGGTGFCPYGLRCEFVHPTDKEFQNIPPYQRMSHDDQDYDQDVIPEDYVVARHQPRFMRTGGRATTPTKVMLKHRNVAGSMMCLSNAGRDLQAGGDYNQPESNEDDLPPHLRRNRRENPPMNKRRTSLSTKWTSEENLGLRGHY
# GRK2 inh confirm = GRK2 aptamer-displacing inhibitors, retest, confirmation, biochemical, cherry pick 1, bead flow cytometry | shares compounds with GRK2 inh | bead-bound GRK2, FAM-aptamer displacement | AID 504451, 2011 | hit rate 4% among 2,000 | aptamer displacement, % at 10 µM;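 active = aptamer displacement above 40%, near three times the noise of non-fluorescent compounds, on plates passing quality checks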;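 also: negative values mostly reflect intrinsic compound fluorescence rather than true enhancement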
# Aptamer quench = fluorescent aptamer quenching in GRK2 counter-screen dose response; AID 504521; shares compounds with GRK2 inh; fluorescence change (kMESF span), kMESF (test concentration not listed); Fluorescent RNA aptamer beads, flow cytometry; stronger effect = higher value; 110 tested, under 10 active;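 active = compounds whose bead fluorescence drops by more than 37 kMESF across the dose range, marking them as dye quenchers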
# Aptamer quench SP = counter-screen for GRK2 aptamer inhibitors: fluorescent aptamer quenchers. shares compounds with GRK2 inh. Carboxyfluorescein RNA aptamer on beads, flow cytometry quenching; stronger effect = lower value. fluorescence response (% of DMSO), % at 10 µM. 2,000 tested, under 10 active;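 active = compounds that quench the bead-bound fluorescent RNA probe, cutting fluorescence to under half of the solvent control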;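 also: counterscreen run without GRK2 so only probe quenching by compound is measured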
# GRK2 CP2 = GRK2 aptamer-displacing inhibitors, hit retest, confirmation, biochemical, cherry pick 2, bead flow cytometry | shares compounds with GRK2 inh | bead-bound GRK2, FAM-aptamer displacement | inhibition of aptamer binding, % at 10 µM | 360 tested, under 10 active;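 active = inhibition of aptamer binding above 40%, about triple the noise seen with nonglowing compounds, on plates passing quality control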;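 also: negative values mostly come from compounds that fluoresce themselves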
# FAM quench SP = aptamer fluorescence quenching in GRK2 counter-screen; shares compounds with GRK2 inh; carboxyfluorescein RNA aptamer beads, flow cytometry quenching; stronger effect = lower value; fluorescence response vs DMSO, % at 10 µM; 360 tested, under 10 active; AID 588494;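 active = response vs DMSO under 50%, meaning signal dropped by over half, treated as fluorescence quencher; inconclusive = no clear call, values can overlap the other calls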;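 also: labelled aptamer on streptavidin beads without GRK2 as a quench counter-screen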
# Keap1 Kelch bind = Keap1 Kelch domain binders by thermal stabilisation, dose response, biophysical, thermal shift, RT-PCR instrument, cherry-pick; shares compounds with Keap1-Nrf2 PPI; delta Tm; stronger effect = higher value; max delta Tm, degrees C; hit rate 8% among 400; AID 651823, 2012; in the data active = max delta Tm above about 0.48 degrees C
# Sypro dye melt = Sypro Orange dye melt without protein, dose response, artefact control for Keap1-Nrf2 interaction inhibitor project, biochemical, thermal shift counterscreen, cherry-pick | shares compounds with Keap1-Nrf2 PPI | Sypro Orange dye-only thermal melt, no protein, delta Tm; top dose 26 µM | delta Tm, degrees C (test concentration not listed) | 140 tested, under 10 active;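 active = at highest dose tested, delta Tm positive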
# Numbers stand for hits; – = inactive; ? = inconclusive; · = not tested or not shown.
SMILES,C-LANA FP,Keap1-Nrf2 PPI,T cell HTS,EBV gp42 inh,GRK2 inh,MEX-5 binding,Keap1 Kelch bind,others
CCOC(=O)c1c(/N=C/c2c(O)n(-c3cccc(C)c3)c(=O)[nH]c2=O)sc2c1CCCC2,–,72,–,–,–,–,–,
COc1cccc(N=Cc2c(O)n(Cc3ccco3)c(=O)[nH]c2=O)c1,–,–,–,–,–,–,·,
CCCc1nc2ccccc2c(=O)n1-c1ccc(OC)cc1,–,–,–,–,–,–,·,
COc1ccc(-n2c(CNCCc3ccc(C)cc3)nc3ccccc3c2=O)cc1,–,36,–,·,–,–,–,Sypro dye melt=–
COc1ccccc1N1C(=O)NC(=O)/C(=C/c2ccc3c4c(cccc24)CC3)C1=O,–,–,–,–,–,–,·,
COc1ccc(C(C)=O)cc1CC(C(=O)c1ccccc1)N(C)C (stereo not given),–,–,–,–,–,–,·,
CCOC(=O)c1sc(/N=C/c2c(O)n(-c3ccccc3)c(=O)[nH]c2=O)c(C#N)c1C,–,–,–,–,–,–,·,
Cc1ccc(-c2nc3ccccc3c(=O)n2-n2cccc2)cc1,–,–,–,–,–,–,·,
O=C(O)c1cccc2c1NC(C(=O)O)C1CC(Sc3ccccc3[N+](=O)[O-])C(Cl)C21 (stereo not given),132,31,–,–,60,·,1,GRK2 inh confirm=41;Aptamer quench=–;Aptamer quench SP=–
N=c1c2c(n(Cc3ccc(Cl)cc3Cl)c3c1CCC3)CCCC2,–,–,–,–,–,–,·,
CCn1cc(C=C2C(=O)NC(=O)NC2=O)c2ccccc21,–,21,–,·,–,-46,–,
Clc1ccccc1C1=NCc2nncn2-c2sc(Br)cc21,·,·,–,·,–,·,·,
N#CCCn1cc(C(=O)Nc2ccc([N+](=O)[O-])cc2)c(-c2ccc3c(c2)OCCO3)n1,–,–,–,–,66,·,·,GRK2 CP2=–;FAM quench SP=–
CC1=C[C@@H]2c3cccc4[nH]cc(c34)C[C@H]2N(C)C1,–,14,–,·,–,-58,–,
CC1=NCCc2c1[nH]c1cc(O)ccc21,168,102,–,·,–,·,–,Sypro dye melt=–
COCCNC(=O)Cn1cc(/C=C2\C(=O)NC(=O)N(c3cccc(C)c3C)C2=O)c2ccccc21,–,20,–,·,–,?,–,Sypro dye melt=–

# Assay outcomes as filed in PubChem.
